2 compounds from ChEMBL document CHEMBL1129929, “Analogues of methotrexate in rheumatoid arthritis. 1. Effects of 10-deazaaminopterin analogues on type II collagen-induced arthritis in mice” (J Med Chem, 1997) can be followed below.

In experiment [1] the test system is Mus musculus. Kind of experiment: Incidence of disease(mouse type II collagen arthritis) was scored as the percentage of animals within each experimental group that exhibited joint or limb inflammation on day 37 at intraperitoneal of dose 12 mg/kg (1 animal died). Type of experiment: functional. In short, it runs like this: (§1)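 DBA/1 mice immunised with bovine type II collagen, booster at day 21 (modified Courtenay model). Compound given intraperitoneally from 2 days before the first collagen challenge, then every 2 days. Incidence is the percentage of animals per group showing joint or limb inflammation, scored visually on days 23, 30, 37 and 44.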

The subject of experiment [2] is Mus musculus. Kind of experiment: Incidence of disease(mouse type II collagen arthritis) was scored as the percentage of animals within each experimental group that exhibited joint or limb inflammation on day 23 at intraperitoneal dose of 12 mg/kg (1 animal died). Format: functional. In short, it runs like this:
as §1

Experiment [3] deals with Mus musculus. Kind of experiment: Incidence of disease(mouse type II collagen arthritis) was scored as the percentage of animals within each experimental group that exhibited joint or limb inflammation on day 30 at intraperitoneal of dose 12 mg/kg (1 animal died). Format: functional. In short, it runs like this:
as §1

Experiment [4] concerns Mus musculus. As to the kind of experiment: Tested for antiinflammatory activity on mouse type II collagen arthritis as Paw swelling* of all animals in each group on day 44 at intraperitoneal dose of 12 mg/kg; d means 3 animals died. Type of experiment: functional, organism-based. Set-up: dose 12 mg/kg. The method, boiled down: (§2)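 DBA/1 mice immunized with bovine type II collagen (Courtenay method, modified), antigen booster at day 21. Compounds given ip from 2 days before the first collagen challenge, then every 2 days. Hind paw dimensions (mm) measured for both limbs of all animals, expressed as mean ± SD. Eight mice per dose; untreated controls pooled from four experiments (48 animals).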

Experiment [5] deals with Mus musculus. Kind of experiment: Tested for antiinflammatory activity on mouse type II collagen arthritis as Paw swelling* of all animals in each group on day 30 at intraperitoneal dose of 12 mg/kg. Type of experiment: functional. In short, it runs like this:
as §2

Experiment [6] has as its system Mus musculus. Kind of experiment: Tested for antiinflammatory activity on mouse type II collagen arthritis as Paw swelling* of all animals in each group on day 23 at intraperitoneal dose of 12 mg/kg. Type of experiment: functional. In short, it runs like this: as §2
For experiment [7], the system named is Mus musculus. As to the kind of experiment: Incidence of disease(mouse type II collagen arthritis) was scored as the percentage of animals within each experimental group that exhibited joint or limb inflammation on day 44 at intraperitoneal of dose 12 mg/kg; d means 3 animals died. On the set-up: dose 12 mg/kg. Particulars: at 12 mg/kg. Type of experiment: functional, organism-based. The method, boiled down: (§3)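 DBA/1 mice were immunized with bovine type II collagen (modified Courtenay method), with a collagen booster on day 21. Compounds were given ip starting 2 days before the first collagen challenge and every 2 days thereafter. Incidence was the percentage of animals per group with joint or limb inflammation, scored on days 23, 30, 37 and 44.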

Experiment [8] relates to Mus musculus. Kind of experiment: Tested for antiinflammatory activity on mouse type II collagen arthritis as Paw swelling* of all animals in each group on day 37 at intraperitoneal dose of 12 mg/kg. Format: functional. The method, boiled down: as §2
Experiment [9] concerns Mus musculus. Kind of experiment: Incidence of disease(mouse type II collagen arthritis) was scored as the percentage of animals within each experimental group that exhibited joint or limb inflammation on day 30 at intraperitoneal of dose 18 mg/kg. Format: functional. The method, boiled down:
as §3

Experiment [10] deals with Mus musculus. Kind of experiment: Incidence of disease(mouse type II collagen arthritis) was scored as the percentage of animals within each experimental group that exhibited joint or limb inflammation on day 37 at intraperitoneal of dose 12 mg/kg. Type of experiment: functional. The method, boiled down: as §3
Experiment [11] concerns Mus musculus. Kind of experiment: Incidence of disease(mouse type II collagen arthritis) was scored as the percentage of animals within each experimental group that exhibited joint or limb inflammation on day 37 at intraperitoneal of dose 18 mg/kg. Format: functional. The method, boiled down:
as §3

In experiment [12] the test system is Mus musculus. As to the kind of experiment: Incidence of disease(mouse type II collagen arthritis) was scored as the percentage of animals within each experimental group that exhibited joint or limb inflammation on day 23 at intraperitoneal dose of 12 mg/kg. Format: functional. In short, it runs like this: as §3
Experiment [13] relates to Mus musculus. Kind of experiment: Incidence of disease(mouse type II collagen arthritis) was scored as the percentage of animals within each experimental group that exhibited joint or limb inflammation on day 23 at intraperitoneal dose of 18 mg/kg. Type of experiment: functional. The method, boiled down:
as §3

Experiment [14] deals with Mus musculus. As to the kind of experiment: Incidence of disease(mouse type II collagen arthritis) was scored as the percentage of animals within each experimental group that exhibited joint or limb inflammation on day 30 at intraperitoneal of dose 12 mg/kg. Format: functional. The method, boiled down: as §3
Experiment [15] deals with Mus musculus. As to the kind of experiment: Tested for antiinflammatory activity on mouse type II collagen arthritis as Paw swelling* of all animals in each group on 30 at intraperitoneal dose of 18 mg/kg. Type of experiment: functional. The method, boiled down: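 DBA/1 mice were challenged with bovine type II collagen and boosted on day 21. Dosing was ip from 2 days before the initial challenge, then every 2 days, with eight animals per dose. Hind paw dimensions (mm) were measured for both limbs of all animals and given as mean ± SD. Untreated controls were pooled from four experiments (48 animals).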

Experiment [16] deals with Mus musculus. As to the kind of experiment: Tested for antiinflammatory activity on mouse type II collagen arthritis as Paw swelling* of all animals in each group on day 44 at intraperitoneal dose of 12 mg/kg. Type of experiment: functional. The method, boiled down:
as §2

In experiment [17] the test system is Mus musculus. As to the kind of experiment: Tested for antiinflammatory activity on mouse type II collagen arthritis as Paw swelling* of all animals in each group on day 44 at intraperitoneal dose of 18 mg/kg. Format: functional. The method, boiled down: as §2
The subject of experiment [18] is Mus musculus. As to the kind of experiment: Tested for antiinflammatory activity on mouse type II collagen arthritis as Paw swelling* of all animals in each group on day 23 at intraperitoneal dose of 18 mg/kg. Type of experiment: functional. In short, it runs like this: as §2
In experiment [19] the test system is Mus musculus. As to the kind of experiment: Incidence of disease(mouse type II collagen arthritis) was scored as the percentage of animals within each experimental group that exhibited joint or limb inflammation on day 44 at intraperitoneal of dose 12 mg/kg. Type of experiment: functional. The method, boiled down:
as §3

In experiment [20] the test system is Mus musculus. Kind of experiment: Incidence of disease(mouse type II collagen arthritis) was scored as the percentage of animals within each experimental group that exhibited joint or limb inflammation on day 44 at intraperitoneal of dose 18 mg/kg. Type of experiment: functional. In short, it runs like this: as §3
Experiment [21] concerns Mus musculus. Kind of experiment: Tested for antiinflammatory activity on mouse type II collagen arthritis as Paw swelling* of all animals in each group on day 37 at intraperitoneal dose of 18 mg/kg. Format: functional. In short, it runs like this:
as §2

Structures are written as SMILES.

Turning to `Nc1nc(N)c2nc(CCc3ccc(C(=O)NC(CCC(=O)O)C(=O)O)nc3)cnc2n1` (centres undefined), the Animals is 0% in the experiment on Mus musculus [1], 0% in the experiment on Mus musculus [2], 0% with Mus musculus [3] and “Three animals died” in the experiment on Mus musculus [7]. Besides, the Paw swelling result was “Three animals died” with Mus musculus [4], 2.11 mm with Mus musculus [5], 2.14 mm in the experiment on Mus musculus [6] and 2.07 mm in the experiment with Mus musculus [8].

On to `CCC(Cc1cnc2nc(N)nc(N)c2n1)c1ccc(C(=O)N[C@@H](CCC(=O)O)C(=O)O)cc1` (some centres undefined) [EDATREXATE], for which the Animals with Mus musculus [9] is given as 0%; in the experiment with Mus musculus [10], 38%; in the experiment on Mus musculus [11] it was 12%; in the experiment with Mus musculus [12], 25%; with Mus musculus [13], 12%; in the experiment with Mus musculus [14] it was 25%. Moreover, the values for the Animals in the experiment on Mus musculus [19] and in the experiment with Mus musculus [20] were 50% and 12%, respectively. Also, the Paw swelling in the experiment on Mus musculus [15] was determined as 2.24 mm; in the experiment with Mus musculus [16] it was 2.32 mm; in the experiment on Mus musculus [17] it was 2.18 mm; in the experiment on Mus musculus [5], 2.28 mm; in the experiment on Mus musculus [6], 2.26 mm; in the experiment with Mus musculus [18] it was 2.18 mm. The Paw swelling with Mus musculus [8] amounted to 2.34 mm; with Mus musculus [21], 2.19 mm.
